Blank lines part the entries; values can stand above or below the compound they belong to.
Legend:
wildtype hPFKFB2 = wildtype hPFKFB2 (Homo sapiens, UniProt O60825); test: 2-kinase inhibition assay; format: biochemical; details: wild-type; for Ki: Citrate Kis
Method in brief: (§1)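 His-tagged enzyme was expressed in E. coli BL21 C41(DE3) and purified by Ni-NTA then SP Sepharose. Step 1 used 130 nM enzyme in 20 mM TES pH 8.0, 1 mM DTT, 2 mM MgCl2 and 0.5% tween, with varied citrate, ATP and Fru-6-P (fixed substrate 250 μM), for 10 min at 25°C. Reactions were KOH-stopped and neutralized. Fru-2,6-P2 was read by PPi-PFK/aldolase/TPI/[…] coupling as A340 over 30 min. Constants came from non-linear regression.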

hPFKFB2 Y428A mutant = hPFKFB2 Y428A mutant (Homo sapiens, UniProt O60825, Y428A); test: 2-kinase inhibition assay; format: biochemical; details: for Ki: Citrate Kis
hPFKFB2 Y428A mutant, sequence (O60825 whole entry Y428A): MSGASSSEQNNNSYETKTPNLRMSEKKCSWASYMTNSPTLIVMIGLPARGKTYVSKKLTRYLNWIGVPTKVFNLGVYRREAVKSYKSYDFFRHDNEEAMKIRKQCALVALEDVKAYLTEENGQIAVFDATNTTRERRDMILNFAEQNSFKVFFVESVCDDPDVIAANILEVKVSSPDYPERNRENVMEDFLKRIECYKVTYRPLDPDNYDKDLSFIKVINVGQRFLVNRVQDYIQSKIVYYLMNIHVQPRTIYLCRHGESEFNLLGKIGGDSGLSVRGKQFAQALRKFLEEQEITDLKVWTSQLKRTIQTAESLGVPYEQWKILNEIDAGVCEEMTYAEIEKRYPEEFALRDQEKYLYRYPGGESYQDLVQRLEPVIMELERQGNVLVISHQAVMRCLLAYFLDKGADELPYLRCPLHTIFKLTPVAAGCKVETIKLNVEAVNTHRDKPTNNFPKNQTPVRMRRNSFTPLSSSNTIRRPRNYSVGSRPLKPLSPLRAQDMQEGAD
Method in brief: as §1

[1] = variable substrate ATP, fixed substrate F6P 250μM
[2] = Y428A, variable substrate ATP, fixed substrate F6P 250μM

wildtype hPFKFB2, sequence (O60825 whole entry): as the sequence (O60825 whole entry Y428A) above, with A428Y counted along it

Ki (wildtype hPFKFB2; [1]): 50.2 µM | Ki (wildtype hPFKFB2; variable substrate F6P, fixed substrate ATP 250μM): 80.3 ± 6.5 µM | Citrate Kii (wildtype hPFKFB2; [1]): 58.75 ± 9.9 µM | inhibition mechanism (in words) (wildtype hPFKFB2; versus ATP): non-competitive inhibitor | inhibition mechanism (in words) (wildtype hPFKFB2; versus F6P): competitive inhibitor | Ki (hPFKFB2 Y428A mutant; [2]): 2.43 ± 1 µM | Ki (hPFKFB2 Y428A mutant; Y428A, variable substrate F6P, fixed substrate ATP 250μM): 67.3 ± 4.2 µM | increase in affinity for the inhibitor, Y428A versus wild-type (hPFKFB2 Y428A mutant; Kis with ATP as variable substrate, from 50.2 μM to 2.4 μM): 20 fold | Citrate Kii (hPFKFB2 Y428A mutant; [2]): 3.05 ± 1.4 µM
SMILES: O=C(O)CC(O)(CC(=O)O)C(=O)O [Citrate]

SMILES: Nc1ncnc2c1ncn2[C@@H]1O[C@H](COP(=O)(O)OP(=O)(O)OP(=O)(O)O)[C@@H](O)[C@H]1O [ATP]
KmATP (wildtype hPFKFB2): 38.8 ± 5.3 µM | KmATP (hPFKFB2 Y428A mutant; Y428A): 40.7 ± 4.2 µM

KmF6P (wildtype hPFKFB2): 80.3 ± 7.6 µM | KmF6P (hPFKFB2 Y428A mutant; Y428A): 13.8 ± 4.3 µM | increase in affinity for Fru-6-P, Y428A versus wild-type (hPFKFB2 Y428A mutant; from Km values): 6 fold
SMILES: O=C(CO)[C@@H](O)[C@H](O)[C@H](O)COP(=O)(O)O [F6P, fructose-6-phosphate]

From article PMC5193105 (Proteins, 2016)
